Experimental data from paper PMC12138345 (RSC Advances, 2025).
Structures can show the parent of a compound that is named as a salt. Where two headings read alike, the source gives them in different places.

What was measured:
CtPilB = target: T1, CtPilB (Chloracidobacterium thermophilum, UniProt G2LDI3); test: CtPilB ATPase malachite green assay; format: biochemical; conditions: for inhibition at 3 µM: read-out: % Inhib. 3 μM; for inhibition at 30 µM: read-out: % Inhib. 30 μM
T1 sequence (G2LDI3 140-614): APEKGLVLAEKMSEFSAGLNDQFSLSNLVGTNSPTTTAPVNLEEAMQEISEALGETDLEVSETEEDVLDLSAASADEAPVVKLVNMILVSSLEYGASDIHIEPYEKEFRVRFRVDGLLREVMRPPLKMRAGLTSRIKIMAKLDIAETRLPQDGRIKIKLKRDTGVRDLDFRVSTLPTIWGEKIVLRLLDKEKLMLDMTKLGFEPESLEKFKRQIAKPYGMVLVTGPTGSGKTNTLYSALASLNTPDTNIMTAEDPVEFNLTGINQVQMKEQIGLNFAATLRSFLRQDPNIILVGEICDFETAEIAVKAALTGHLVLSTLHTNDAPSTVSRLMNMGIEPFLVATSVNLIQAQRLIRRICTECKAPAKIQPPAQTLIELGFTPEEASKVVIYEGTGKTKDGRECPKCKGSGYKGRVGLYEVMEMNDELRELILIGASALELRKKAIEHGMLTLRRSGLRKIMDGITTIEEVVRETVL
In short: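 N-terminally truncated CtPilB hexamer (lacking residues 1–139, purified), 3.3 nM, with 1 mM ATP, 2% DMSO and test compound, 54 °C, 30 min. Quenched with 30% TCA; phosphate detected by malachite green/ammonium molybdate, absorbance at 620 nm, room temperature. Screen at 3 and 30 μM with benserazide as benchmark; IC50 from concentration–response fits.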

apyrase = test: Apyrase ATPase selectivity assay; format: biochemical; conditions: varying concentrations up to 64 μM; 1 mM ATP, 37 °C, 30 min; p-value > 0.05
In short: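 Commercial apyrase (6.7 × 10−7 U μl−1) with 1 mM ATP in 20 mM MES, 50 mM NaCl, 5 mM CaCl2, 1 mM DTT, 2% DMSO, test compound up to 64 μM, 37 °C, 30 min. Stopped with 30% TCA; released phosphate measured by malachite green assay. Biological experiments run in duplicate; concentrations compared statistically.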

SMILES	inhibition at 3 µM (CtPilB)	inhibition at 30 µM (CtPilB)	further results
C[C@@H](N)C(=O)N/N=C/c1c(O)cccc1O [11b, (R,E)-2-amino-N′-(2,6-dihydroxybenzylidene)propanehydrazide hydrochloride]	26 ± 11%	87 ± 4%	
N[C@H](CO)C(=O)NNCc1ccc(O)cc1O [7e, (R)-2-Amino-N′-(2,4-dihydroxybenzyl)-3-hydroxypropanehydrazide hydrochloride]		40 ± 2%	
N[C@H](CO)C(=O)N/N=C/c1ccc(O)cc1 [8c, (R,E)-2-Amino-3-hydroxy-N′-(4-hydroxybenzylidene)propanehydrazide hydrochloride]		2 ± 3%	
N[C@H](CO)C(=O)N/N=C/c1ccc(O)c(O)c1O [8j, (R,E)-2-Amino-3-hydroxy-N′-(2,3,4-trihydroxybenzylidene)propanehydrazide hydrochloride]	35 ± 9%	84 ± 2%	
N[C@H](CO)C(=O)NNCc1ccccc1O [7a, (R)-2-Amino-3-hydroxy-N′-(2-hydroxybenzyl)propanehydrazide hydrochloride]		32 ± 4%	
NNC(=O)[C@@H](N)CO [compound 4, (S)-2-Amino-3-hydroxypropanehydrazide dihydrochloride]		27 ± 19%	
N[C@H](CO)C(=O)N/N=C/c1cccc(O)c1 [8b, (R,E)-2-Amino-3-hydroxy-N′-(3-hydroxybenzylidene)propanehydrazide hydrochloride]		18 ± 9%	
N[C@H](CO)C(=O)N/N=C/c1ccccc1O [8a, (R,E)-2-Amino-3-hydroxy-N′-(2-hydroxybenzylidene)propanehydrazide hydrochloride]		23 ± 21%	
N[C@H](CO)C(=O)N/N=C/c1ccc(O)cc1O [8e, (R,E)-2-Amino-N′-(2,4-dihydroxybenzylidene)-3-hydroxypropanehydrazide hydrochloride]		69 ± 10%	
NCC(=O)N/N=C/c1c(O)cccc1O [11a, (E)-2-Amino-N′-(2,6-dihydroxybenzylidene)acetohydrazide hydrochloride]	55 ± 8%	92 ± 5%	
NC(CO)C(=O)NNCc1ccc(O)c(O)c1O (stereo not shown) [Benserazide, reference compound]	34 ± 10%	80 ± 8%	IC50 (CtPilB): 3680 nM; Inhibition of apyrase ATPase activity (apyrase): no significant difference
N[C@H](CO)C(=O)N/N=C/c1cc(O)ccc1O (mixture of isomers) [8f, (R,E)-2-Amino-N′-(2,5-dihydroxybenzylidene)-3-hydroxypropanehydrazide hydrochloride]	40 ± 26%	80 ± 16%	
Cl.N[C@H](CS)C(=O)N/N=C/c1c(O)cccc1O [11c, (S,E)-2-Amino-N′-(2,6-dihydroxybenzylidene)-3-mercaptopropanehydrazide hydrochloride]	90 ± 1%	97 ± 11%	IC50 (CtPilB): 580 nM; Potency relative to benserazide (CtPilB; ratio of IC50 values): 6 fold; Inhibition of apyrase ATPase activity (apyrase): no significant difference
N[C@H](CO)C(=O)NNCc1cc(O)ccc1O [7f, (R)-2-Amino-N′-(2,5-dihydroxybenzyl)-3-hydroxypropanehydrazide hydrochloride]		45 ± 6%	
N[C@H](CO)C(=O)N/N=C/c1ccc(O)c(O)c1 [8i, (R,E)-2-Amino-N′-(3,4-dihydroxybenzylidene)-3-hydroxypropanehydrazide hydrochloride]		14 ± 4%	
N[C@H](CO)C(=O)NNCc1cccc(O)c1O [7d, (R)-2-Amino-N′-(2,3-dihydroxybenzyl)-3-hydroxypropanehydrazide hydrochloride]	19 ± 12%	78.2 ± 4%	
Cl.N[C@H](CO)C(=O)N/N=C/c1c(O)ccc(O)c1O [8k, (R,E)-2-Amino-3-hydroxy-N′-(2,3,6-trihydroxybenzylidene)propanehydrazide hydrochloride]	71 ± 4%	91 ± 8%	IC50 (CtPilB): 1060 nM; Inhibition of apyrase ATPase activity (apyrase): no significant difference
N[C@H](CO)C(=O)N/N=C/c1cccc(O)c1O [8d, (R,E)-2-Amino-N′-(2,3-dihydroxybenzylidene)-3-hydroxypropanehydrazide hydrochloride]		84 ± 4%	
N[C@H](CO)C(=O)N/N=C/c1c(O)cccc1O [8g, (R,E)-2-Amino-N′-(2,6-dihydroxybenzylidene)-3-hydroxypropanehydrazide hydrochloride]	65 ± 5%	86 ± 3%	IC50 (CtPilB; dose–response 0.01–50 μM, benserazide as control): 1320 nM
N[C@H](CO)C(=O)NNCc1c(O)cccc1O [7g, (R)-2-Amino-N′-(2,6-dihydroxybenzyl)-3-hydroxypropanehydrazide hydrochloride]	32 ± 12%	74 ± 5%	
COc1cccc(O)c1/C=N/NC(=O)[C@H](N)CO [8h, (R,E)-2-Amino-3-hydroxy-N′-(2-hydroxy-6-methoxybenzylidene)propanehydrazide hydrochloride]		67 ± 4%	
COc1ccc(/C=N/NC(=O)[C@H](N)CO)c(OC)c1OC.Cl [8l, (R,E)-2-Amino-3-hydroxy-N′-(2,3,4-trimethoxybenzylidene)propanehydrazide hydrochloride]			Activity against PilB (in words) (CtPilB; screen at 3 and 30 μM): essentially had no activity
